Data reported in ChEMBL document CHEMBL4428043, “Fragment-Based Discovery of Dual JC Virus and BK Virus Helicase Inhibitors” (J Med Chem, 2016).

What was measured:
Large T antigen = target: T1, Large T antigen (JC polyomavirus, UniProt P03072); experiment: Inhibition of helicase activity of JC polyomavirus LTAg (E264 to D628 residues) expressed in Escherichia coli using Cy5/BHQ3 dsDNA pre-incubated for 20 mins and measured after 120 to 180 mins by fluorescence based assay
T1 sequence (P03072 whole entry): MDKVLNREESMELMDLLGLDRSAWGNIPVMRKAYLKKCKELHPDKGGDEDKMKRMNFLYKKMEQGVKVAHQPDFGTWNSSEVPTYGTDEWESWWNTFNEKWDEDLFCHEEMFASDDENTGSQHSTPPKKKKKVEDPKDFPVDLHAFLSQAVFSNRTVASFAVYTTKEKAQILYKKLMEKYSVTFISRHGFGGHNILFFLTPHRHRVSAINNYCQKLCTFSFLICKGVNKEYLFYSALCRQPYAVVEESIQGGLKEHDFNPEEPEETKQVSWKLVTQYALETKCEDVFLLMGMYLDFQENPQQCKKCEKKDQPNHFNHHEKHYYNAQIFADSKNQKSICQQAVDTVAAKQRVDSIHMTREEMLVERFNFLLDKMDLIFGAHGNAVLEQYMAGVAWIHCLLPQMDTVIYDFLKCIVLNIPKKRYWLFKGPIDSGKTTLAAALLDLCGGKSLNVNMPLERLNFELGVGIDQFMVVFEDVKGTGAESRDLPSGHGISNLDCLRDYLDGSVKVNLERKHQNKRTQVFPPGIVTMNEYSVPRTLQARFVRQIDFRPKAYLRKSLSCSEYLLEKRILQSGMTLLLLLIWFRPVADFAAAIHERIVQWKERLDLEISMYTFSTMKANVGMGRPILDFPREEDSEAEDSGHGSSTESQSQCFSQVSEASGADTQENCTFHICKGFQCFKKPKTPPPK

[1] = Inhibition of helicase activity of BK polyomavirus LTAg (E265 to D629 residues) expressed in Escherichia coli using Cy5/BHQ3 dsDNA pre-incubated for 20 mins and measured after 120 to 180 mins by fluorescence based assay; design: species or system Betapolyomavirus hominis
JC polyomavirus = experiment: Antiviral activity against JC polyomavirus infected in […] G144 […] cells assessed as reduction in late viral protein and viral capsid protein VP1 incubated for 72 hrs by branched DNA assay; type: functional, organism-based
Procedure, shortened: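 G144 […] cells plated on poly-ornithine (0.005%)/laminin (10 µg/ml)-coated flasks, infected with MAD4 JCV at MOI = 1 TCID₅₀ for 24 hr, then replated at 5,000 cells/well in differentiation medium. Compounds added in DMSO (0.5% final) for 72 hr. Lysates denatured with NaOH at 52°C for 30 min; VP1 DNA measured by bDNA capture probes. EC50 from four-parameter curve fit.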

[2] = Cytotoxicity against […] G144 […] cells; type: cell-based

SMILES | IC50 (Large T antigen) [µM] | IC50 [1] [µM] | EC50 (JC polyomavirus) [µM] | CC50 [2] [µM]
c1ccc(C2CC2)c(-c2nn3cnnc3s2)c1 | > 80 | > 80 |  | 
CNc1cc2nc(-c3ccccc3OC)sc2cn1 | > 80 | > 80 |  | 
c1ccc(-c2nn3cnnc3s2)c(OCCN2CCOCC2)c1 | 52 | 73 |  | 
c1ccc(Oc2ncccc2-c2nn3cnnc3s2)cc1 | 8.8 | 11 | 76 | > 50
COc1ccc(-c2nn3cnnc3s2)c(OC)c1 | 18 | 24 |  | 
CCOc1ccccc1-c1nc2cnccc2s1 | > 80 | > 80 |  | 
Nc1ccccc1-c1nn2cnnc2s1 | > 80 | > 80 |  | 
CC(=O)Nc1ccc(Oc2ncccc2-c2nc3ccncc3s2)cc1 | 0.6 |  | 40 | > 50
COCCOc1ccccc1-c1nn2cnnc2s1 | 28.5 | 63 |  | 
c1ccc(-c2nn3cnnc3s2)c(OCCC2CCOCC2)c1 | 5.8 | 8.4 | 15 | > 50
COc1ccccc1-c1nc2ccncc2s1 | 5 | 10.7 | 1.5 | > 50
Cc1ccccc1-c1nn2cnnc2s1 | > 80 | > 80 |  | 
COc1ccccc1-c1nc2cc(N)ncc2s1 | 4.3 | 8.7 |  | 
CCOc1ccccc1-c1nc2ccncc2s1 | 9.1 | 8 | 7.4 | > 50
CC(=O)Nc1ccc(Oc2ccccc2-c2nc3ccncc3s2)cc1 | 0.9 | 1.6 | 48 | > 50
c1ccc(-c2nc3ccncc3s2)c(OCCC2CCOCC2)c1 | 9.6 | 11 | 7.7 | > 50
c1ccc(Oc2ccccc2-c2nc3ccncc3s2)cc1 | 10.5 | 10.2 | 36 | > 50
c1cc2c(c(-c3nc4ccncc4s3)c1)OCC2 | 8.7 | 15 | 0.26 | > 50

SMILES | IC50 (Large T antigen) [µM] | IC50 [1] [µM] | EC50 (JC polyomavirus) [µM] | CC50 [2] [µM]
COc1ccccc1Cc1nn2cnnc2s1 | > 80 | > 80 |  | 
N#CCCCOc1ccccc1-c1nn2cnnc2s1 | 25 | 42 |  | 
COc1cccc(OC)c1-c1nn2cnnc2s1 | > 80 | > 80 |  | 
Oc1ccccc1-c1nc2ccncc2s1 | 37 | 53 |  | 
CCOc1ccccc1-c1nn2cnnc2s1 | 18 |  | 44 | > 65
c1ccc(Oc2ncccc2-c2nc3ccncc3s2)cc1 | 1.4 | 1.3 | 3.8 | > 50
CN(C)c1ccccc1-c1nn2cnnc2s1 | > 80 | > 80 |  | 
COc1ccccc1-c1nc2ccnc(N)c2s1 | > 80 | > 80 |  | 
c1ccc(Oc2ccncc2-c2nn3cnnc3s2)cc1 | 5.5 | 7.3 |  | 
c1cc2c(c(-c3nn4cnnc4s3)c1)OCCC2 | 15.5 | 24 |  | 
Oc1ccccc1-c1nn2cnnc2s1 | > 80 | > 80 |  | 
c1ccc(Oc2ncncc2-c2nn3cnnc3s2)cc1 | > 80 | > 80 |  | 
COc1cccc(-c2nn3cnnc3s2)c1OC | 62 | > 80 |  | 
COc1ccccc1-c1nn2cnnc2s1 | 19.4 | 29 | > 60 | > 80
c1ccc(-c2nn3cnnc3s2)c(OCC2CCOCC2)c1 | 6.3 | 17 |  | 
c1ccc(Oc2ccccc2-c2nn3cnnc3s2)cc1 | 4.9 | 3.7 | 34 | > 50
c1cc2c(c(-c3nn4cnnc4s3)c1)OCC2 | 13.5 | 21 | > 16 | > 50
